Laboratory results as given in ChEMBL document CHEMBL3425438, “Investigation of (E)-3-[4-(2-Oxo-3-aryl-chromen-4-yl)oxyphenyl]acrylic Acids as Oral Selective Estrogen Receptor Down-Regulators” (J Med Chem, 2015).
Converted amounts (≈) assume the structure as drawn.

How the values were obtained:
Estrogen receptor [1] = biological target: T1, Estrogen receptor (Homo sapiens, UniProt P03372); assay: Binding affinity to ER alpha (unknown origin) by LanthaScreen TR-FRET competitive binding assay
T1 sequence (P03372 whole entry): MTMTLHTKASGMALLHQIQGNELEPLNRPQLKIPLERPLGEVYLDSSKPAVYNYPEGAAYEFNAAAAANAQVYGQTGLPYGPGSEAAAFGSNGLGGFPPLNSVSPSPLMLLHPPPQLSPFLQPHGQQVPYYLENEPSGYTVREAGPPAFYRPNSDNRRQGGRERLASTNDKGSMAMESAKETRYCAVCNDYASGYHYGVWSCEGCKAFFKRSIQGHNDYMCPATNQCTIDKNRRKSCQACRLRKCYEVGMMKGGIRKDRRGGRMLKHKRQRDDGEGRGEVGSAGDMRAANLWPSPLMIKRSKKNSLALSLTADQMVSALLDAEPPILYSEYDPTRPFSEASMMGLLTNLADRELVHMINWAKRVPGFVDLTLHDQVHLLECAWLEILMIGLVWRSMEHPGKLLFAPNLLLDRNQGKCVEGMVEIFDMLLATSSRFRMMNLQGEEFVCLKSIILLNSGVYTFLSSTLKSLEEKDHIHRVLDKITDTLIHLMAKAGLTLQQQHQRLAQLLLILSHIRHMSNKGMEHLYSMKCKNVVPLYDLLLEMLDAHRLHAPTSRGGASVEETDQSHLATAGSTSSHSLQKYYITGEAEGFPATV
Method in brief: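 LanthaScreen TR-FRET ERα competitive binding; 12-point half-log concentration response; TR-FRET emission ratio read on microplate reader; IC50 reported.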

Estrogen receptor [2] = biological target: T1, Estrogen receptor; assay: Suppression of ER alpha in human MCF7 cells after 24 hrs by immunostaining analysis; assay type: cell-based
[3] = Drug metabolism in rat hepatocytes assessed as formation of glucuronide conjugates by LC-UV-MS analysis; assay type: ADME, cell-based, Hepatocyte
[4] = Drug metabolism in rat hepatocytes assessed as formation of sulphate metabolite by LC-UV-MS analysis; assay type: ADME, cell-based, Hepatocyte
[5] = Drug metabolism in rat hepatocytes assessed as formation of acyl glucuronide conjugates by LC-UV-MS analysis; assay type: ADME, cell-based, Hepatocyte
[6] = Octanol-buffer partition coefficient, log D of the compound at ratio of 1:100 at pH 7.4 by shake-flask method; assay type: physicochemical
[7] = Intrinsic clearance in human hepatocytes measured per 10^6 cells; assay type: ADME, cell-based, Hepatocyte; conditions: read-out: CLH
[8] = Intrinsic clearance in rat hepatocytes measured per 10^6 cells; assay type: ADME, cell-based, Hepatocyte; conditions: read-out: CLH
[9] = Drug metabolism in rat hepatocytes assessed as oxidation metabolite formation by LC-UV-MS analysis; assay type: ADME, cell-based, Hepatocyte
MCF7 = assay: Inhibition of cell proliferation in human MCF7 cells after 7 days by laser scanning imaging cytometer analysis; assay type: functional, cell-based; conditions: MCF7, 168 h
Method in brief: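 MCF-7 cells plated in reduced-serum medium the day before; concentration response for 7 days; cell number by nucleic acid stain, read on laser scanning imaging cytometer; EC50 for decrease in proliferation.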

[10] = Free plasma concentration in human by LC-UV-MS analysis; assay type: ADME, cell-free
Method in brief: (§1)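 Equilibrium dialysis in plasma of the matching species at 37 °C; free and bound concentrations quantified by LC-UV-MS; reported as % free.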

[11] = Free plasma concentration in mouse by LC-UV-MS analysis; assay type: ADME, cell-free; method in brief: as §1
[12] = Free plasma concentration in rat by LC-UV-MS analysis; assay type: ADME, cell-free; method in brief: as §1
[13] = Volume of distribution at steady state in CD-1 mouse at 0.5 mg/kg, iv; assay type: ADME, organism-based; set-up: dose 0.5 mg/kg, route intravenous; conditions: in vivo, read-out: Vdss
Method in brief: (§2)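 Fed CD-1 mice or Alderley Park Han Wistar rats, two animals per study; IV 0.5 mg/kg as aqueous solution of DMSO and cyclodextrin; clearance and Vss derived.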

[14] = Volume of distribution at steady state in Alderley Park Han Wistar rat at 0.5 mg/kg, iv; assay type: ADME, organism-based; set-up: dose 0.5 mg/kg, route intravenous; conditions: in vivo, read-out: Vdss; method in brief: as §2
[15] = Oral bioavailability in CD-1 mouse at 50 mg/kg using 0.5% polysorbate suspension; assay type: ADME, organism-based; conditions: in vivo
Method in brief: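 Fed CD-1 mice, two per study; oral 50 mg/kg 0.5% polysorbate suspension; IV reference 0.5 mg/kg aqueous DMSO/cyclodextrin.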

[16] = Oral bioavailability in Alderley Park Han Wistar rat at 1 mg/kg using 5% DMSO, 95% of a 30% aqueous cyclodextrin solution; assay type: ADME, organism-based; conditions: in vivo
Method in brief: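 Fed Han Wistar rats, two per study; oral 1 mg/kg solution in 5% DMSO, 95% of a 30% aqueous cyclodextrin solution; IV reference 0.5 mg/kg in aqueous DMSO/cyclodextrin.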

Estrogen receptor [17] = biological target: T1, Estrogen receptor; assay: Antagonist activity at ER alpha in human MCF7 cells assessed as inhibition of estradiol-induced PR expression treated for 24 hrs after incubation with estradiol for 30 mins by laser scanning imaging cytometer analysis; assay type: cell-based
[18] = Dissociation constant, pKa of the compound in acidic medium by potentiometric analysis; assay type: physicochemical
Method in brief: (§3)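 pKa (acid and phenol) by potentiometric titration.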

[19] = Dissociation constant, pKa of the compound by potentiometric analysis […] phenol; assay type: physicochemical; method in brief: as §3
[20] = Thermodynamic solubility of the compound in 0.1 M aqueous phosphate buffer at 25 degC at pH 7.4 after 24 hrs; assay type: physicochemical; conditions: read-out: Therm_solubility
[21] = Apparent permeability from apical to basolateral side in human Caco2 cells; assay type: ADME, cell-based; conditions: Caco-2
[22] = Intrinsic clearance in mouse hepatocytes measured per 10^6 cells; assay type: ADME, cell-based, Hepatocyte; conditions: read-out: CLH
[23] = Clearance in CD-1 mouse at 0.5 mg/kg, iv; assay type: ADME, organism-based; set-up: dose 0.5 mg/kg, route intravenous; conditions: in vivo
[24] = Clearance in Alderley Park Han Wistar rat at 0.5 mg/kg, iv; assay type: ADME, organism-based; set-up: dose 0.5 mg/kg, route intravenous; conditions: in vivo
[25] = Oral bioavailability in CD-1 mouse at 20 mg/kg using propylene glycol suspension; assay type: ADME, organism-based; conditions: in vivo
Method in brief: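 Fed CD-1 mice, two per study; oral 20 mg/kg propylene glycol suspension; IV reference 0.5 mg/kg aqueous DMSO/cyclodextrin.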

[26] = Oral bioavailability in Alderley Park Han Wistar rat at 2 mg/kg using propylene glycol solution; assay type: ADME, organism-based; conditions: in vivo
Method in brief: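 Fed Han Wistar rats, two per study; oral 2 mg/kg propylene glycol solution; IV reference 0.5 mg/kg aqueous DMSO/cyclodextrin.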

[27] = Oral bioavailability in Alderley Park Han Wistar rat at 5 mg/kg using HPMC/tween suspension; assay type: ADME, organism-based; conditions: in vivo
Method in brief: (§4)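 Fed Han Wistar rats, two per study; oral HPMC/tween suspension at 1, 5 or 50 mg/kg as stated per line; IV reference 0.5 mg/kg in aqueous DMSO/cyclodextrin.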

Estrogen receptor [28] = biological target: T1, Estrogen receptor; assay: Agonist activity at ER alpha in human MCF7 cells assessed as PR gene expression after 24 hrs by laser scanning imaging cytometer analysis; assay type: cell-based; conditions: read-out: IC50 (the source's name)
[29] = Dissociation constant, pKa of the compound by potentiometric analysis; assay type: physicochemical; method in brief: as §3
[30] = Oral bioavailability in Alderley Park Han Wistar rat at 1 mg/kg using HPMC/tween suspension; assay type: ADME, organism-based; conditions: in vivo; method in brief: as §4
[31] = biological target: Voltage-gated inwardly rectifying potassium channel KCNH2 (Homo sapiens, UniProt Q12809); assay: Inhibition of hERG channel by electrophysiology; assay type: toxicity
Voltage-gated inwardly rectifying potassium channel KCNH2, sequence (Q12809 whole entry): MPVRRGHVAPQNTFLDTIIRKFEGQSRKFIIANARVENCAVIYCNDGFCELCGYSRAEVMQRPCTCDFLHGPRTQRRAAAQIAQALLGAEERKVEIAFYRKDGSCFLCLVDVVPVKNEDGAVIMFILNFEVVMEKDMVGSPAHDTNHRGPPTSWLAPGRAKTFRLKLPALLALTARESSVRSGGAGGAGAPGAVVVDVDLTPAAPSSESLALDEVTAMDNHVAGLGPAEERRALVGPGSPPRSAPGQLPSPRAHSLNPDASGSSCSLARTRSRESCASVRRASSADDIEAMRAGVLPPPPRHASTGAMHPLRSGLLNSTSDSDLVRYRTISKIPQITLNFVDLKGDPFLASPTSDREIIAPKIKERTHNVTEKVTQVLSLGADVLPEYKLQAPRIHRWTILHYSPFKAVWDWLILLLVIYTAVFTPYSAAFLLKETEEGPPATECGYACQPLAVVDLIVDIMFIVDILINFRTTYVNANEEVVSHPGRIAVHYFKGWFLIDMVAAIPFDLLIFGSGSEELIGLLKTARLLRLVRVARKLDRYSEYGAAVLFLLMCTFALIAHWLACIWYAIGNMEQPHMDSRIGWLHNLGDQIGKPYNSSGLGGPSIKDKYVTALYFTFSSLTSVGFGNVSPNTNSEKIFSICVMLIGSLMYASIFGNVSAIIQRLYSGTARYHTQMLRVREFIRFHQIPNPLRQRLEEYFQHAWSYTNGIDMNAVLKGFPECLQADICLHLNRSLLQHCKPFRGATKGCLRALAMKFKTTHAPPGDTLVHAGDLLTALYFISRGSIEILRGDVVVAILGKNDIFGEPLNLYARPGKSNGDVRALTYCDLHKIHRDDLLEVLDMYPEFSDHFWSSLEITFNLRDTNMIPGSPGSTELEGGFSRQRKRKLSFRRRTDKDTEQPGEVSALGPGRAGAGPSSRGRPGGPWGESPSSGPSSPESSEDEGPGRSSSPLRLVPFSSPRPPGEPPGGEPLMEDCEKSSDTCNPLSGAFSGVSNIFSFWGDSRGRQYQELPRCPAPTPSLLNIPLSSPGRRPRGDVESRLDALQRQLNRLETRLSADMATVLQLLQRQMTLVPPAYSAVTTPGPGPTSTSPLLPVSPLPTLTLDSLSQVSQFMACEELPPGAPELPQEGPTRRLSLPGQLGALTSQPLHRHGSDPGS

[32] = Oral bioavailability in Alderley Park Han Wistar rat at 50 mg/kg using HPMC/tween suspension; assay type: ADME, organism-based; conditions: in vivo; method in brief: as §4

O=C(O)/C=C/c1ccc(Cc2c(-c3ccc(F)cc3)c(=O)oc3cc(O)ccc23)cc1
IC50 (Estrogen receptor [1]): 9 nM
IC50 (Estrogen receptor [2]): 1280 nM
Drug metabolism [3]: metabolite_detected
Drug metabolism [4]: metabolite_detected
Drug metabolism [5]: metabolite_detected

Cc1cc(F)ccc1-c1c(Cc2ccc(/C=C/C(=O)O)cc2)c2ccc(CO)cc2oc1=O
IC50 (Estrogen receptor [1]): 100 nM
IC50 (Estrogen receptor [2]): 1000 nM
logD [6]: 1.2
hepatocyte CLint [7]: 14 µL/min/1e6 cells
hepatocyte CLint [8]: 81 µL/min/1e6 cells
Drug metabolism [9]: metabolite_detected

CC/C(=C(\c1ccccc1)c1ccc(/C=C/C(=O)O)cc1)c1ccccc1
EC50 (MCF7): 300 nM
fraction unbound [10]: < 0.002
fraction unbound [11]: 0.064
fraction unbound [12]: < 0.0001
Vd [13]: 1.1 L/kg
Vd [14]: 0.5 L/kg
bioavailability [15]: 62%
bioavailability [16]: 68%

O=C(O)/C=C/c1ccc(Cc2c(-c3ccccc3)c(=O)oc3cc(O)ccc23)cc1
IC50 (Estrogen receptor [1]): 8.1 nM
IC50 (Estrogen receptor [2]): 1180 nM
IC50 (Estrogen receptor [17]): 1500 nM
EC50 (MCF7): 260 nM
logD [6]: 1.5
pKa [18]: 4.4
pKa [19]: 7.7
solubility thermodynamic at 24 h [20]: 470 µM (≈ 187 µg/mL)
Papp A→B [21]: 10 ×10⁻⁶ cm/s
fraction unbound [10]: 0.012
fraction unbound [11]: 0.012
fraction unbound [12]: 0.0098
hepatocyte CLint [7]: 18 µL/min/1e6 cells
hepatocyte CLint [22]: 87 µL/min/1e6 cells
hepatocyte CLint [8]: 120 µL/min/1e6 cells
clearance [23]: 210 mL/min/kg
clearance [24]: 67 mL/min/kg
Vd [13]: 4.7 L/kg
Vd [14]: 1.4 L/kg
bioavailability [25]: 0%
bioavailability [26]: 0%
bioavailability [27]: 67%

Cc1cc(OC(F)(F)F)ccc1-c1c(Oc2ccc(/C=C/C(=O)O)cc2)c2ccccc2oc1=O
IC50 (Estrogen receptor [1]): 15 nM
IC50 (Estrogen receptor [2]): 100 nM
IC50 (Estrogen receptor [17]): 180 nM
EC50 (Estrogen receptor [28]): > 3100 nM
EC50 (MCF7): 20 nM
logD [6]: 2.5
pKa [29]: 3.7
solubility thermodynamic at 24 h [20]: > 470 µM
Papp A→B [21]: 39 ×10⁻⁶ cm/s
fraction unbound [10]: 0.0016
fraction unbound [12]: 0.0032
hepatocyte CLint [7]: 7 µL/min/1e6 cells
hepatocyte CLint [8]: 19 µL/min/1e6 cells
clearance [24]: 15 mL/min/kg
Vd [14]: 1.7 L/kg
bioavailability [30]: 35%

Cc1cc(OC(F)(F)F)ccc1-c1c(Oc2ccc(/C=C/C(=O)O)cc2)c2ccc(O)cc2oc1=O
IC50 (Estrogen receptor [1]): 0.5 nM
IC50 (Estrogen receptor [2]): 2.7 nM
IC50 (Estrogen receptor [17]): 3.9 nM
EC50 (MCF7): < 0.1 nM
logD [6]: 2.1
pKa [19]: 8.2
solubility thermodynamic at 24 h [20]: 97 µM (≈ 48.3 µg/mL)
IC50 [31]: > 100000 nM
Papp A→B [21]: 15 ×10⁻⁶ cm/s
fraction unbound [10]: 0.0012
fraction unbound [11]: 0.0084
fraction unbound [12]: 0.0037
hepatocyte CLint [7]: 11 µL/min/1e6 cells
hepatocyte CLint [22]: 9 µL/min/1e6 cells
hepatocyte CLint [8]: 41 µL/min/1e6 cells
clearance [24]: 38 mL/min/kg
Vd [14]: 0.7 L/kg
bioavailability [32]: 0%
